# Measurements: ChEMBL document CHEMBL1157729, “Structure-activity relationship and mechanism of action studies of manzamine analogues for the control of neuroinflammation and cerebral infections” (J Med Chem, 2010)
# Tests used:
# Plasmodium berghei [1] = assay: Antiplasmodial activity against Plasmodium berghei NK65 infected in Swiss Webster mice (Mus musculus) assessed as average parasitaemia at 10 mg/kg, perorally administered 1 day after infection for 3 days measured after 10 days post infection; format: functional; conditions: route oral
# Plasmodium berghei [2] = assay: Antiplasmodial activity against Plasmodium berghei NK65 infected in Swiss Webster mice (Mus musculus) assessed as parasitaemia cure at 5 mg/kg, perorally administered 1 day after infection for 3 days measured after 28 days post infection; format: functional; conditions: route oral
# Plasmodium berghei [3] = assay: Antiplasmodial activity against Plasmodium berghei NK65 infected in Swiss Webster mice (Mus musculus) assessed as inhibition of parasitaemia at 200 mg/kg, perorally administered 1 day after infection measured after 5 days post infection; format: functional; conditions: Plasmodium berghei, NK65, route oral
# How it was run: (§1)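 Male Swiss Webster mice (18-20 g, ≥5/group) inoculated i.p. with 2×10^7 P. berghei NK-65 parasitized RBC, given a single oral dose (100 μl, SSV or dilute HCl vehicle); parasitemia by Giemsa-stained tail blood smears days 5–28; activity as % decrease versus untreated controls on day 5.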
# Plasmodium berghei [4] = assay: Antiplasmodial activity against Plasmodium berghei NK65 infected in Swiss Webster mice (Mus musculus) assessed as average parasitaemia at 5 mg/kg, perorally administered 1 day after infection for 3 days measured after 14 days post infection; format: functional; conditions: route oral
# Mus musculus [5] = assay: Toxicity in Plasmodium berghei NK65 infected Swiss Webster mice (Mus musculus) at 3 mg/kg, intraperitoneally administered as 10 doses measured after 3 days of inoculation; format: organism-based; design: dose 3 mg/kg, route intraperitoneal; conditions: in vivo, ip, 72 h
# How it was run: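 Male Swiss Webster mice (18-20 g), 5 per group, were inoculated i.p. with 2×10^7 P. berghei NK-65 parasitized red cells. Compound was given i.p. at 10×3 mg/kg, with a vehicle-control group. Day of death, mean survival time and cure were recorded. Parasitemia was read on Giemsa-stained tail-blood smears (days 5, 7), with suppression relative to the control mean. Cure meant no parasitemia through day 28.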
# Plasmodium berghei [6] = assay: Antiplasmodial activity against Plasmodium berghei NK65 infected in Swiss Webster mice (Mus musculus) assessed as average parasitaemia at 100 mg/kg, perorally administered 1 day after infection measured after 28 days post infection; format: functional; conditions: route oral; how it was run: as §1
# Plasmodium berghei [7] = assay: Antiplasmodial activity against Plasmodium berghei NK65 infected in Swiss Webster mice (Mus musculus) assessed as average parasitaemia at 100 mg/kg, perorally administered 1 day after infection measured after 10 days post infection; format: functional; conditions: route oral
# Plasmodium berghei [8] = assay: Antiplasmodial activity against Plasmodium berghei NK65 infected in Swiss Webster mice (Mus musculus) assessed as average parasitaemia at 1.1 mg/kg, perorally administered 1 day after infection for 3 days measured after 7 days post infection; format: functional; conditions: route oral
# Plasmodium berghei [9] = assay: Antiplasmodial activity against Plasmodium berghei NK65 infected in Swiss Webster mice (Mus musculus) assessed as survivability at 5 mg/kg, perorally administered 1 day after infection for 3 days measured after 28 days post infection; format: functional; conditions: route oral
# HeLa [10] = assay: Cell cycle arrest in human HeLa cells assessed as increase in G0/G1 phase accumulation at 3 uM after 24 hrs by FACS analysis; format: functional
# Mus musculus [11] = assay: Toxicity in Plasmodium berghei NK65 infected Swiss Webster mice (Mus musculus) assessed as weight loss at 10 mg/kg, intraperitoneally administered 1 day after infection measured after 3 days post infection; format: organism-based; design: dose 10 mg/kg, route intraperitoneal; conditions: in vivo, ip, 72 h
# Plasmodium berghei [12] = assay: Antiplasmodial activity against Plasmodium berghei NK65 infected in Swiss Webster mice (Mus musculus) assessed as average parasitaemia at 3.3 mg/kg, perorally administered 1 day after infection for 3 days measured after 10 days post infection; format: functional; conditions: route oral
# HeLa [13] = assay: Cell cycle arrest in human HeLa cells assessed as decrease in G2/M phase accumulation at 20 uM after 24 hrs by FACS analysis; format: functional; design: scale not given: the % may be the effect or the level left
# Plasmodium berghei [14] = assay: Antiplasmodial activity against Plasmodium berghei NK65 infected in Swiss Webster mice (Mus musculus) assessed as average parasitaemia at 200 mg/kg, perorally administered 1 day after infection measured after 28 days post infection; format: functional; conditions: Plasmodium berghei, NK65, route oral; how it was run: as §1
# Plasmodium berghei [15] = assay: Antiplasmodial activity against Plasmodium berghei NK65 infected in Swiss Webster mice (Mus musculus) assessed as average parasitaemia at 200 mg/kg, perorally administered 1 day after infection measured after 14 days post infection; format: functional; conditions: Plasmodium berghei, NK65, route oral
# How it was run: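 Male Swiss Webster mice (18-20 g), at least 5 per group, were inoculated ip with 2×10^7 P. berghei NK-65-parasitized red cells from a donor mouse and given a single oral dose (100 μl). Stock was made in SSV or 0.1 M HCl and diluted in SSV or 0.01 M HCl. Parasitemia was read from Giemsa-stained tail blood smears from day 5 to day 28. Cure meant no parasitemia through day 28.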
# Plasmodium berghei [16] = assay: Antiplasmodial activity against Plasmodium berghei NK65 infected in Swiss Webster mice (Mus musculus) assessed as average parasitaemia at 1.1 mg/kg, perorally administered 1 day after infection for 3 days measured after 14 days post infection; format: functional; conditions: route oral
# Plasmodium berghei [17] = assay: Antiplasmodial activity against Plasmodium berghei NK65 infected in Swiss Webster mice (Mus musculus) assessed as inhibition of parasitaemia at 1.1 mg/kg, perorally administered 1 day after infection for 3 days measured after 5 days post infection; format: functional; conditions: route oral
# How it was run: (§2)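 Male Swiss Webster mice (18-20 g, ≥5/group) inoculated i.p. with 2×10^7 P. berghei NK-65 parasitized RBC; oral dosing (100 μl, SSV or dilute HCl vehicle) once daily for 3 days from day 1; Giemsa-stained tail blood smears days 5–28; inhibition is % decrease versus untreated controls on day 5.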
# Plasmodium berghei [18] = assay: Antiplasmodial activity against Plasmodium berghei NK65 infected in Swiss Webster mice (Mus musculus) assessed as average parasitaemia at 200 mg/kg, perorally administered 1 day after infection measured after 7 days post infection; format: functional; conditions: route oral
# Mus musculus [19] = assay: Toxicity in Plasmodium berghei NK65 infected Swiss Webster mice (Mus musculus) assessed as behavioral change at 100 mg/kg, perorally; format: organism-based; design: dose 100 mg/kg, route oral; conditions: in vivo, po
# How it was run: (§3)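 P. berghei NK-65 infection in male Swiss Webster mice (18-20 g; 2×10^7 parasitized erythrocytes i.p.; ≥5 per group). A single oral dose of 100 μl, diluted in SSV or 0.01 M HCl, then observation for toxicity signs and body weight. Parasitemia read from Giemsa-stained tail smears from day 5 through day 28. Mice free of parasitemia through day 28 counted as cured.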
# Plasmodium berghei [20] = assay: Antiplasmodial activity against Plasmodium berghei NK65 infected in Swiss Webster mice (Mus musculus) assessed as average parasitaemia at 5 mg/kg, perorally administered 1 day after infection for 3 days measured after 21 days post infection; format: functional; conditions: route oral
# HeLa [21] = assay: Cell cycle arrest in human HeLa cells assessed as increase in S phase accumulation at 5 uM after 24 hrs by FACS analysis; format: functional
# Plasmodium berghei [22] = assay: Antiplasmodial activity against Plasmodium berghei NK65 infected in Swiss Webster mice (Mus musculus) assessed as parasitaemia cure at 100 mg/kg, perorally administered 1 day after infection measured after 28 days post infection; format: functional; conditions: route oral; how it was run: as §3
# Plasmodium berghei [23] = assay: Antiplasmodial activity against Plasmodium berghei NK65 infected in Swiss Webster mice (Mus musculus) assessed as average parasitaemia at 1.1 mg/kg, perorally administered 1 day after infection for 3 days measured after 28 days post infection; format: functional; conditions: route oral; how it was run: as §2
# Plasmodium berghei [24] = assay: Antiplasmodial activity against Plasmodium berghei NK65 infected in Swiss Webster mice (Mus musculus) assessed as average parasitaemia at 50 mg/kg, perorally administered as single dose measured after 5 days of inoculation; format: functional; conditions: NK65, 120 h, route oral; how it was run: as §1
# Plasmodium berghei [25] = assay: Antiplasmodial activity against Plasmodium berghei infected in mice (Mus musculus) at 5 mg/kg, subcutaneously administered 1 day post infection for 3 days; format: functional; conditions: route subcutaneous
smiles,measurement,setting,value
O[C@]12C=C(c3nccc4c3[nH]c3ccccc34)[C@@H]3CCN(CCCC/C=C\CC1)C[C@@]31C[C@@H]3/C=C\CCCCN3[C@H]12 [MANZAMINE A],inhibition in vivo at 10 mg/kg,Plasmodium berghei [1],0.4%
same,inhibition in vivo at 5 mg/kg,Plasmodium berghei [2],0%
same,inhibition in vivo at 200 mg/kg,Plasmodium berghei [3],100%
same,inhibition in vivo at 5 mg/kg,Plasmodium berghei [4],13.5%
same,Activity,Mus musculus [5],Non-toxic
same,inhibition in vivo at 100 mg/kg,Plasmodium berghei [6],0%
same,inhibition in vivo at 100 mg/kg,Plasmodium berghei [7],0%
same,inhibition in vivo at 1.1 mg/kg,Plasmodium berghei [8],5.5%
same,inhibition in vivo at 5 mg/kg,Plasmodium berghei [9],100%
same,Activity,HeLa [10],56.2%
same,Activity,Mus musculus [11],Toxic
same,inhibition in vivo at 3.3 mg/kg,Plasmodium berghei [12],4.3%
same,Activity,HeLa [13],11.8%
same,inhibition in vivo at 200 mg/kg,Plasmodium berghei [14],0%
same,inhibition in vivo at 200 mg/kg,Plasmodium berghei [15],0%
same,inhibition in vivo at 1.1 mg/kg,Plasmodium berghei [16],21.7%
same,inhibition in vivo at 1.1 mg/kg,Plasmodium berghei [17],75%
same,inhibition in vivo at 200 mg/kg,Plasmodium berghei [18],0%
same,Activity,Mus musculus [19],Non-toxic
same,inhibition in vivo at 5 mg/kg,Plasmodium berghei [20],21.7%
same,Activity,HeLa [21],56.3%
same,inhibition in vivo at 100 mg/kg,Plasmodium berghei [22],100%
same,inhibition in vivo at 1.1 mg/kg,Plasmodium berghei [23],58.6%
same,inhibition in vivo at 50 mg/kg,Plasmodium berghei [24],0%
same,Activity,Plasmodium berghei [25],19.7 days
